Laboratory results taken from PMC4608532 (ChemistryOpen, 2015).

System: HUVEC
Assay: In vitro morphogenesis assay on HUVEC plated on Matrigel, VEGF-stimulated
Format: cell-based, Human
Conditions: 5 h incubation
How it was run: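 HUVEC (passages 2–10) were maintained at 37 °C, 5% CO2 in medium with 2% FBS and growth factors. 2.5×10^4 cells were seeded on pre-polymerized Matrigel and incubated for 5 h at 37 °C with or without test compound, under VEGF 10 ng mL−1 stimulation. Networks were imaged by phase contrast and scored as total branch length in pixels, with open ramifications counted as branches. Data were normalized to VEGF alone and given as mean±S.D. of 4–10 experiments, with a two-tailed paired Student's t test.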

Substance	VEGF-induced morphogenesis, % of VEGF alone (1 μM, VEGF 10 ng mL−1, length of branches, p>0.05)	effect on new capillary network formation induced by VEGF165 (in words) (VEGF165 10 ng mL−1)
Ac-KQMYLELGYATIKWL-NH2 [Compound 14, Ac-Lys-Gln-Met-Tyr-Leu-Glu-Leu-Gly-Tyr-Ala-Thr-Ile-Lys-Trp-Leu-amide]	82 %±21%	
cyclo[DKP-RGD] [Compound 1]		markedly decreased
